Experimental data: ChEMBL document CHEMBL2321819, “Design of potent poxvirus inhibitors of the heterodimeric processivity factor required for viral replication” (J Med Chem, 2013)
The source made the active and inactive calls. No cut-off for these calls is given here.

What was measured:
Vaccinia virus [1] = assay: Antiviral activity against Vaccinia virus WR infected in African green monkey BSC1 cells after overnight incubation by crystal violet staining-based plaque reduction assay; assay type: functional, organism-based; settings: Orthopoxvirus vaccinia, BSC-1
[2] = Selectivity index, ratio of CC50 for African green monkey BSC1 cells to IC50 for Vaccinia virus WR; assay type: functional, BSC-1
BSC-1 [3] = assay: (§1) Cytotoxicity against African green monkey BSC1 cells after 20 hrs by lactate dehydrogenase assay; assay type: cell-based; settings: chlorocebus aethiops, bsc-1, 20 h
Procedure, shortened: (§2)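 Cytotoxicity in BSC-1 cells was measured by LDH release, with Neutral Red also used. Assays were run in triplicate and repeated at least twice. CC50 was obtained from a variable-slope four-parameter nonlinear regression fit. Values ≥100 μM were called not active.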

BSC-1 [4] = assay: Inhibition of 1 MOI of Vaccinia virus WR DNA polymerase processivity factor A20NT100-D4 complex infected in African green monkey BSC1 cells assessed as decrease in BrdU incorporation at 1 uM after 4 to 8 hrs by DAPI staining-based confocal microscopic analysis; assay type: cell-based
Vaccinia virus [5] = assay: Antiviral activity against 5 MOI of Vaccinia virus WR infected in African green monkey BSC1 cells assessed as decrease in virus-induced cytopathicity at 1 uM after 8 hrs relative to cidofovir; assay type: functional, organism-based; settings: Orthopoxvirus vaccinia, BSC-1
Vaccinia virus [6] = assay: Antiviral activity against 5 MOI of Vaccinia virus WR infected in African green monkey BSC1 cells assessed as decrease in virus-induced cytopathicity at 1 uM after 8 hrs relative to vehicle-treated control; assay type: functional, organism-based; settings: Orthopoxvirus vaccinia, BSC-1
BSC-1 [7] = assay: Inhibition of 1 MOI of Vaccinia virus WR DNA polymerase processivity factor A20NT100-D4 complex infected in African green monkey BSC1 cells assessed as decrease in A4 protein level after 12 hrs by Western blotting analysis; assay type: cell-based
BSC-1 [8] = assay: Inhibition of 1 MOI of Vaccinia virus WR DNA polymerase processivity factor A20NT100-D4 complex infected in African green monkey BSC1 cells assessed as decrease in E3 protein level at 1 uM after 8 hrs by Western blotting analysis; assay type: cell-based
BSC-1 [9] = assay: Inhibition of 5 MOI of Vaccinia virus WR DNA polymerase processivity factor A20NT100-D4 complex coexpressing recombinant L1 protein infected in African green monkey BSC1 cells assessed as reduction in EGFP expression at 1 uM after 8 hrs by fluorescence microscopic analysis; assay type: cell-based
[10] = as §1; assay type: cell-based, BSC-1; settings: chlorocebus aethiops, BSC-1 cells; procedure, shortened: as §2
BSC-1 [11] = assay: Inhibition of 5 MOI of Vaccinia virus WR DNA polymerase processivity factor A20NT100-D4 complex coexpressing recombinant L1 protein infected in African green monkey BSC1 cells assessed as reduction in EGFP expression at 100 uM after 8 hrs by fluorescence microscopic analysis; assay type: cell-based

Cc1ccc(Sc2c(C(=O)O)[nH]c3cccc(C)c23)cc1
IC50 (Vaccinia virus [1]): ≥ 100 µM

CCOC(=O)c1[nH]c2cccc(C)c2c1Sc1ccc(Cl)cc1
IC50 (Vaccinia virus [1]): ≥ 100 µM

Cc1ccc2c(Sc3cc(Cl)cc(Cl)c3)c(C(=O)O)[nH]c2c1
Ratio CC50/IC50 [2]: 11 | CC50 (BSC-1 [3]): 75 µM | IC50 (Vaccinia virus [1]): 7 µM

Cc1ccc2[nH]c(C(=O)O)c(Sc3ccc(Cl)cc3)c2c1
IC50 (Vaccinia virus [1]): 46 µM

COC(=O)c1[nH]c2cccc(C)c2c1Sc1ccc(Cl)cc1
IC50 (Vaccinia virus [1]): 21 µM

COC(=O)c1[nH]c2ccc(C)cc2c1Sc1ccc(Cl)cc1
IC50 (Vaccinia virus [1]): ≥ 100 µM

Cc1ccc2c(Sc3cc(Cl)cc(Cl)c3)c(CCC(N)=O)[nH]c2c1
Ratio CC50/IC50 [2]: 374 | CC50 (BSC-1 [3]): 16 µM | inhibition (BSC-1 [4]): Active | Activity (Vaccinia virus [5]): Active | Activity (Vaccinia virus [6]): Active | inhibition (BSC-1 [7]): Dose-dependent effect | inhibition (BSC-1 [8]): Active | inhibition (BSC-1 [9]): Active | IC50 (Vaccinia virus [1]): 0.042 µM

CCCCCCNC(=O)CCc1[nH]c2cc(C)ccc2c1Sc1cc(Cl)cc(Cl)c1
CC50 (BSC-1 [3]): 27 µM | IC50 (Vaccinia virus [1]): ≥ 100 µM

COC(=O)c1ccc(Sc2c(C(=O)O)[nH]c3cccc(C)c23)cc1
IC50 (Vaccinia virus [1]): ≥ 100 µM

CCc1ccc2c(Sc3ccc(Cl)c(Cl)c3)c(C(=O)O)[nH]c2c1
IC50 (Vaccinia virus [1]): 42 µM

Cc1cccc2[nH]c(C(=O)O)c(Sc3cc(Cl)c(Cl)cc3Cl)c12
IC50 (Vaccinia virus [1]): 18 µM

O=C(O)c1[nH]c2ccccc2c1Sc1cc(Cl)cc(Cl)c1
IC50 (Vaccinia virus [1]): 43 µM

Cc1cccc2c(Sc3ccc(Cl)cc3)c(C(=O)O)[nH]c12
IC50 (Vaccinia virus [1]): 74 µM

Cc1ccc2c(Sc3cc(Cl)cc(Cl)c3)c(CCC(=O)O)[nH]c2c1
Ratio CC50/IC50 [2]: 152 | CC50 (BSC-1 [3]): 36 µM | IC50 (Vaccinia virus [1]): 0.244 µM

COC(=O)c1[nH]c2cc(C)ccc2c1Sc1ccc(Cl)cc1
IC50 (Vaccinia virus [1]): 19 µM

CCc1ccc2c(Sc3ccc(Cl)cc3)c(C(=O)O)[nH]c2c1
IC50 (Vaccinia virus [1]): 36 µM

Cc1ccc2c(Sc3cccc(Cl)c3)c(C(=O)O)[nH]c2c1
IC50 (Vaccinia virus [1]): 51 µM

Cc1cccc2c(Sc3ccc(Cl)c(Cl)c3)c(C(=O)O)[nH]c12
IC50 (Vaccinia virus [1]): 35 µM

O=C(O)c1[nH]c2ccccc2c1Sc1ccc(Cl)cc1
IC50 (Vaccinia virus [1]): ≥ 100 µM

Cc1ccc2c(Sc3ccc(C(=O)O)cc3)c(C(=O)O)[nH]c2c1
IC50 (Vaccinia virus [1]): ≥ 100 µM

Cc1cccc2[nH]c(C(=O)OC(C)C)c(Sc3ccc(Cl)cc3)c12
IC50 (Vaccinia virus [1]): ≥ 100 µM

Cc1ccc2c(Sc3ccc(Cl)c(Cl)c3)c(C(=O)O)[nH]c2c1
IC50 (Vaccinia virus [1]): 34 µM

Cc1ccc2c(Sc3cccc(F)c3)c(C(=O)O)[nH]c2c1
IC50 (Vaccinia virus [1]): 69 µM

Cc1ccc2c(Sc3cc(Cl)cc(Cl)c3)c(CCCC(N)=O)[nH]c2c1
CC50 at 20 h [10]: ≥ 100 µM | IC50 (Vaccinia virus [1]): 0.208 µM

COc1ccc(Sc2c(C(=O)O)[nH]c3cc(C)ccc23)cc1
IC50 (Vaccinia virus [1]): ≥ 100 µM

Cc1ccc2c(Sc3ccc(Br)cc3)c(C(=O)O)[nH]c2c1
IC50 (Vaccinia virus [1]): ≥ 100 µM

COC(=O)c1[nH]c2cc(C)ccc2c1Sc1cc(Cl)cc(Cl)c1
IC50 (Vaccinia virus [1]): ≥ 100 µM

Cc1ccc2c(Sc3ccc(Cl)cc3)c(C(=O)O)[nH]c2c1
IC50 (Vaccinia virus [1]): 82 µM

CCn1c(C(=O)O)c(Sc2ccc(Cl)cc2)c2cc(C)ccc21
IC50 (Vaccinia virus [1]): 86 µM

Cc1ccc(C)c2c(Sc3ccc(Cl)cc3)c(C(=O)O)[nH]c12
IC50 (Vaccinia virus [1]): 50 µM

COc1cccc2[nH]c(C(=O)O)c(Sc3ccc(Cl)cc3)c12
IC50 (Vaccinia virus [1]): ≥ 100 µM

Cc1ccc2[nH]c(C(=O)OCc3ccccc3)c(Sc3ccc(Cl)cc3)c2c1
IC50 (Vaccinia virus [1]): ≥ 100 µM

COC(=O)c1[nH]c2c(C)cccc2c1Sc1ccc(Cl)cc1
IC50 (Vaccinia virus [1]): 23 µM

O=C(O)c1[nH]c2cc(Br)ccc2c1Sc1ccc(Cl)cc1
IC50 (Vaccinia virus [1]): 51 µM

O=C(O)c1[nH]c2cc(Cl)ccc2c1Sc1ccc(Cl)cc1
IC50 (Vaccinia virus [1]): 47 µM

Cc1ccc2c(Sc3ccc(Cl)cc3Cl)c(C(=O)O)[nH]c2c1
IC50 (Vaccinia virus [1]): 37 µM

O=C(O)c1[nH]c2cc(F)ccc2c1Sc1ccc(Cl)cc1
IC50 (Vaccinia virus [1]): 40 µM

CCc1ccc2c(Sc3cc(Cl)cc(Cl)c3)c(C(=O)O)[nH]c2c1
IC50 (Vaccinia virus [1]): 9 µM

COC(=O)c1[nH]c2cc(C)ccc2c1Sc1ccccc1
IC50 (Vaccinia virus [1]): 10 µM

Cc1ccc2c(c1)c(Sc1ccc(Cl)cc1)c(C(=O)O)n2C
IC50 (Vaccinia virus [1]): ≥ 100 µM

Cc1cccc2[nH]c(C(=O)O)c(Sc3ccc([N+](=O)[O-])cc3)c12
IC50 (Vaccinia virus [1]): ≥ 100 µM

Cc1cccc2[nH]c(C(=O)Oc3ccccc3)c(Sc3ccc(Cl)cc3)c12
IC50 (Vaccinia virus [1]): ≥ 100 µM

Cc1cccc2[nH]c(C(=O)O)c(Sc3ccc(Cl)cc3)c12
IC50 (Vaccinia virus [1]): 86 µM

Cc1ccc(Sc2c(C(=O)O)[nH]c3cc(C)ccc23)cc1
IC50 (Vaccinia virus [1]): ≥ 100 µM

Cc1cccc2[nH]c(C(=O)OCc3ccccc3)c(Sc3ccc(Cl)cc3)c12
IC50 (Vaccinia virus [1]): ≥ 100 µM

Cc1ccc2c(Sc3ccc(C(F)(F)F)cc3)c(C(=O)O)[nH]c2c1
IC50 (Vaccinia virus [1]): 33 µM

COC(=O)c1c(Sc2ccc(Cl)cc2)c2cc(C)ccc2n1C
IC50 (Vaccinia virus [1]): ≥ 100 µM

COc1ccc(Sc2c(C(=O)O)[nH]c3cccc(C)c23)cc1
IC50 (Vaccinia virus [1]): ≥ 100 µM

Cc1ccc2[nH]c(C(=O)OC(C)C)c(Sc3ccc(Cl)cc3)c2c1
IC50 (Vaccinia virus [1]): ≥ 100 µM

Cc1ccc2c(Sc3cc(Cl)c(Cl)cc3Cl)c(C(=O)O)[nH]c2c1
IC50 (Vaccinia virus [1]): 25 µM

Cc1ccc2[nH]c(C(=O)Oc3ccccc3)c(Sc3ccc(Cl)cc3)c2c1
IC50 (Vaccinia virus [1]): ≥ 100 µM

Cc1cccc2c(Sc3cc(Cl)c(Cl)cc3Cl)c(C(=O)O)[nH]c12
IC50 (Vaccinia virus [1]): 21 µM

CNC(=O)c1[nH]c2cc(C)ccc2c1Sc1cc(Cl)cc(Cl)c1
IC50 (Vaccinia virus [1]): ≥ 100 µM

Cc1ccc2c(Sc3cc(Cl)cc(Cl)c3)c(CC(N)=O)[nH]c2c1
Ratio CC50/IC50 [2]: 570 | CC50 (BSC-1 [3]): 26 µM | IC50 (Vaccinia virus [1]): 0.046 µM

Nc1ccn(C[C@@H](CO)OCP(=O)(O)O)c(=O)n1
inhibition (BSC-1 [11]): Active

CCn1c(C(=O)OC)c(Sc2ccc(Cl)cc2)c2cc(C)ccc21
IC50 (Vaccinia virus [1]): 39 µM

Cc1ccc2c(Sc3ccc(C(F)(F)F)cc3[N+](=O)[O-])c(C(=O)O)[nH]c2c1
IC50 (Vaccinia virus [1]): ≥ 100 µM

Cc1ccc2c(Sc3ccccc3)c(C(=O)O)[nH]c2c1
IC50 (Vaccinia virus [1]): ≥ 100 µM

CCOC(=O)c1[nH]c2ccc(C)cc2c1Sc1ccc(Cl)cc1
IC50 (Vaccinia virus [1]): ≥ 100 µM
